These results are taken from ChEMBL document CHEMBL1157338, “5-alkylresorcinols from Merulius incarnatus” (J Nat Prod, 2006).

The subject of data set [1] is Cryptococcus neoformans. Nature of the data set: Antimicrobial activity against Cryptococcus neoformans ATCC 90113 by broth dilution method. Format: functional, organism-based. A general note: Broth dilution looks for growth in wells or tubes with falling amounts of substance.
Data set [2] has as its system Mycobacterium intracellulare. Nature of the data set: Antimicrobial activity against Mycobacterium intracellular ATCC 23068 by alamar blue method. Format: functional, organism-based. In a few lines: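 Modified Alamar Blue procedure, highest concentration 20 µg/mL. IC50 taken from dose-response curves, with amphotericin B as positive control.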
A general note: The colour change of resazurin is a common sign of viable cells or microbes.

The test system of data set [3] is Staphylococcus aureus. Nature of the data set: Antimicrobial activity against methicillin-resistant Staphylococcus aureus ATCC 43300 by antimicrobial susceptibility test. Format: functional, organism-based.
For data set [4], the system named is Candida albicans. Nature of the data set: Antimicrobial activity against Candida albicans ATCC 90028 by broth dilution method. It counts as functional, organism-based.
Data set [5] has as its system Nakaseomyces glabratus. Nature of the data set: Antimicrobial activity against Candida glabrata ATCC 90030 by broth dilution method. It counts as functional, organism-based.
Data set [6] deals with Pichia kudriavzevii. Nature of the data set: Antimicrobial activity against Candida krusei ATCC 6258 by broth dilution method. It counts as functional, organism-based.
Data set [7] has as its system Aspergillus fumigatus. Nature of the data set: Antimicrobial activity against Aspergillus fumigatus ATCC 90906 by broth dilution method. Format: functional, organism-based.
Data set [8] deals with Vero. Nature of the data set: Cytotoxicity against african green monkey Vero cells at 25 ug/ml. It counts as cell-based. The conditions noted are these: chlorocebus sabaeus.
The test system of data set [9] is Leishmania major. Nature of the data set: Antileishmanial activity against Leishmania major MRHO/IR/75/ER promastigotes after 72 hrs by alamar blue assay. Format: functional, organism-based. In a few lines: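 Alamar Blue read-out against promastigotes, with pentamidine and amphotericin B as reference standards.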

Usually IC50 stands for the concentration needed to halve the response being measured. For orientation: IC90 means the point of the concentration-response curve where the effect stands at 90%.

Structures are written as SMILES. Converted amounts (≈) assume the structure as drawn. The source made the active and inactive calls. The rule behind the calls is not given here.

Regarding `C[C@@H]1[C@H](O)[C@@H](C)/C=C/C=C/C=C/C=C/C=C/C=C/C=C/[C@H](O[C@@H]2O[C@H](C)[C@@H](O)[C@H](N)[C@@H]2O)C[C@@H]2O[C@](O)(C[C@@H](O)C[C@@H](O)[C@H](O)CC[C@@H](O)C[C@@H](O)CC(=O)O[C@H]1C)C[C@H](O)[C@H]2C(=O)O` [AMPHOTERICIN B], the half-maximal inhibitory concentration (IC50) in data set [1] stood at 0.75 mg/L (≈ 0.812 µM).
In data set [2], `O=C(O)c1cn(C2CC2)c2cc(N3CCNCC3)c(F)cc2c1=O` [CIPROFLOXACIN] gave a 50% inhibitory concentration (IC50) of 0.4 mg/L (≈ 1.21 µM).
`C=CCCC/C=C\C=C\CCCCCCCCc1cc(O)cc(O)c1`: the midpoint of inhibition in data set [3], the IC50, lay at 15 mg/L (≈ 43.8 µM).
Still for that read-out and setting: in the case of `CCCCC/C=C\C/C=C\CCCCCCCc1cc(O)cc(O)c1` it was 6.5 mg/L (≈ 18.9 µM).
Take `CCCCCCCC/C=C\CCCCCCCc1cc(O)cc(O)c1`: the values for the half-maximal inhibitory concentration (IC50) in data set [3] and in [2] were 8 mg/L (≈ 23.1 µM) and 10 mg/L (≈ 28.9 µM), respectively.
With `CCCCCCCCCCCCCCCc1cc(O)cc(O)c1`, the result in [4], in [5], in data set [6] and in [7] was inactive.
With `CCCCCCCCCCCCCCCCCc1cc(O)cc(O)c1`, the outcome in data set [4], in [5], in [6] and in data set [7] was inactive.
`C=CCCC/C=C\C/C=C\CCCCCCCc1cc(O)cc(O)c1` had an IC50 in data set [3] of 2.5 mg/L (≈ 7.3 µM). In addition, in data set [8], the Activity result is on record as “Non-toxic”. In data set [9], the midpoint of inhibition, the IC50, lay at 3.6 mg/L (≈ 10.5 µM) and the IC90 is 7 mg/L (≈ 20.4 µM).
`N=C(N)c1ccc(OCCCCCOc2ccc(C(=N)N)cc2)cc1` [PENTAMIDINE]: in data set [9], 0.6 mg/L (≈ 1.76 µM) corresponded to half-maximal inhibition (IC50) and the 90% effect concentration (IC90) was found to be 1.9 mg/L (≈ 5.58 µM).
